From ChEMBL document CHEMBL4406835, “Discovery of dual-acting opioid ligand and TRPV1 antagonists as novel therapeutic agents for pain” (Eur J Med Chem, 2019)
pEC50, pKi: −log10 of the molar value. Activity calls are given as the source filed them. The rule behind the calls is not given here.

Tests used:
[1] = molecular target: T1, Transient receptor potential cation channel subfamily V member 1 (Homo sapiens, UniProt Q8NER1); assay: Displacement of [3H]RTX from recombinant human TRPV1 expressed in CHO cells incubated for 60 mins by liquid scintillation counter; format: cell-based
Outline: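 Pellets from human TRPV1 CHO cells (Tet-Off, induced 48 h) in DPBS with Ca2+/Mg2+ and BSA 0.25 mg/mL. Incubated with [3H]RTX 100 pM and varied competitor, 60 min at 37 °C. Nonspecific binding defined with unlabelled RTX 100 nM. Chilled, glycoprotein added, membranes pelleted by centrifugation, scintillation counted. Ki from Hill equation fit. Mean of ≥3 experiments.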

[2] = molecular target: T1, Transient receptor potential cation channel subfamily V member 1; assay: Agonist activity at recombinant human TRPV1 expressed in CHO cells assessed as increase in calcium uptake incubated for 5 mins in presence of 45Ca2+ and capsaicin by liquid scintillation counter; format: cell-based; settings: for EC50: cho
[3] = molecular target: T1, Transient receptor potential cation channel subfamily V member 1; assay: Antagonist activity at recombinant human TRPV1 expressed in CHO cells assessed as as inhibition of capsaicin-induced calcium uptake incubated for 5 mins in presence of 45Ca2+ by liquid scintillation counter; format: cell-based
Outline: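 CHO cells stably expressing human TRPV1 (Tet-Off) induced 48 h in tetracycline-free medium. Uptake run in DMEM with BSA 0.25 mg/mL and 45Ca2+ 37 kBq/mL, with capsaicin 30 nM plus increasing test concentrations, 5 min at 37 °C. Cells washed, lysed in RIPA, counted. Four wells per point, Hill fit. ID50 converted to Ki by Cheng-Prusoff. Mean of ≥3 experiments.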

[4] = molecular target: Mu-type opioid receptor (Homo sapiens, UniProt P35372); assay: Displacement of [3H]-DAMGO from full length human MOR expressed in chem5 cells incubated for 60 mins by liquid scintillation counter; format: cell-based
[5] = test system: Mus musculus; assay: Antinociceptive activity in ICR mouse assessed as reduction in paw licking time at 30 mg/kg, ip pretreated for 30 mins followed by formalin treatment and measures after 20 to 30 mins by formalin test relative to control; format: functional
Outline: (§1)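 Male ICR mice, 20-25 g. Compound i.p. 30 min before 20 μL of 2% formalin in 0.9% saline into dorsal right hindpaw. Licking time scored at 0-5 min (early) and 20-30 min (late) and expressed as % decrease versus vehicle. n = 3-4, mean ± SEM.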

[6] = test system: Mus musculus; assay: Antinociceptive activity in ICR mouse assessed as reduction in capsaicin-induced paw licking at 20 mg/kg, ip pretreated for 30 mins followed by capsaicin treatment and measured for 5 mins relative to control; format: functional
Outline: (§2)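 Male ICR mice, 20-25 g, 3-4 per group. Pretreated i.p. with compound or vehicle 30 min before intraplantar capsaicin 3 μg/paw in 10 μL into right hind paw. Licking time recorded for 5 min and expressed as % inhibition versus vehicle. Mean ± SEM.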

[7] = test system: Mus musculus; assay: Antinociceptive activity in ICR mouse assessed as reduction in paw licking time at 30 mg/kg, ip pretreated for 30 mins followed by formalin treatment and measures after 0 to 5 mins by formalin test relative to control; format: functional; outline: as §1
[8] = test system: Mus musculus; assay: Antinociceptive activity in ip dosed ICR mouse assessed as reduction in pain response of paw licking and biting pretreated for 30 mins followed by formalin treatment and measures after 0 to 5 mins by formalin test; format: functional
Outline: (§3)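 Male ICR mice, 20-25 g, 6-8 per group. Compound i.p. 30 min before 20 μL of 2% formalin in 0.9% saline into dorsal right hindpaw. Licking and biting time summed per 5 min block over 30 min. Early phase 0-5 min, late phase 20-30 min. ED50 derived from dose-response.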

[9] = test system: Mus musculus; assay: Antinociceptive activity in ip dosed ICR mouse assessed as reduction in capsaicin-induced paw licking pretreated for 30 mins followed by capsaicin treatment and measured for 5 mins; format: functional, organism-based
Outline: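 Male ICR mice, 20-25 g, in groups of 3-4. Compound or vehicle given i.p. 30 min before intraplantar capsaicin (3 μg/paw in 10 μl) into the right hind paw. Time spent licking the injected paw is recorded over 5 min. Results are given as mean ± SEM and compared with vehicle.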

[10] = test system: Mus musculus; assay: (§4) Antinociceptive activity in ICR mouse assessed as reduction in paw licking time at 30 mg/kg, ip pretreated with 10 mg/kg, ip mu opioid receptor antagonist, naloxone 15 mins prior to compound treatment and 30 mins later treated with formalin and measured after 0 to 5 mins by formalin test relative to control; format: functional
Outline: (§5)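 Male ICR mice, 20-25 g, 3-4 per group. Naloxone 10 mg/kg i.p. given 15 min before test article or vehicle i.p. Formalin paw test 30 min later: 20 μL of 2% formalin into right hindpaw. Licking scored at 0-5 min and 20-30 min and compared with vehicle. Mean ± SEM.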

[11] = test system: Mus musculus; assay: Antinociceptive activity in ip dosed ICR mouse assessed as reduction in pain response of paw licking and biting pretreated for 30 mins followed by formalin treatment and measures after 20 to 30 mins by formalin test; format: functional; outline: as §3
[12] = test system: Mus musculus; assay: Antinociceptive activity in ICR mouse assessed as reduction of pain behaviour at 40 mg/kg, ip pretreated for 30 mins followed by formalin treatment and measured after 20 to 30 mins by formalin test; format: functional, organism-based
Outline: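 Male ICR mice, 20-25 g, in groups of 6-8. Compound given i.p. 30 min before 20 μL of 2% formalin in 0.9% saline injected into the dorsal right hindpaw. Licking and biting time is summed in 5-min blocks over 30 min. Late phase is 20-30 min after injection.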

[13] = test system: Mus musculus; assay: as §4, with “after 20” for “after 0”, “to 30” for “to 5”; format: functional; outline: as §5
[14] = test system: Mus musculus; assay: Antinociceptive activity in ICR mouse assessed as reduction in capsaicin-induced paw licking at 40 mg/kg, ip pretreated for 30 mins followed by capsaicin treatment and measured for 5 mins relative to control; format: functional; outline: as §2

Mu-type opioid receptor, sequence (P35372 whole entry): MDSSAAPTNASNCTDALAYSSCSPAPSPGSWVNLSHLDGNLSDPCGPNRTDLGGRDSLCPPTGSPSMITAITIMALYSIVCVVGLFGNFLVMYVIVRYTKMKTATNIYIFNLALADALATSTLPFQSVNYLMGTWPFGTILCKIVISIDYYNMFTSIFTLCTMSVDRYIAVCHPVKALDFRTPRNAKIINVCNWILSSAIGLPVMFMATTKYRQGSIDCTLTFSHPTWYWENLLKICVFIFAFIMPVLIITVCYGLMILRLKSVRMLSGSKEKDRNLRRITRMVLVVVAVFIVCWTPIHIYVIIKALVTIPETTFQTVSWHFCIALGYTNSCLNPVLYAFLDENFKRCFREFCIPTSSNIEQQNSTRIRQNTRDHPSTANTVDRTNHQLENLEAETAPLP
T1 sequence (Q8NER1 whole entry): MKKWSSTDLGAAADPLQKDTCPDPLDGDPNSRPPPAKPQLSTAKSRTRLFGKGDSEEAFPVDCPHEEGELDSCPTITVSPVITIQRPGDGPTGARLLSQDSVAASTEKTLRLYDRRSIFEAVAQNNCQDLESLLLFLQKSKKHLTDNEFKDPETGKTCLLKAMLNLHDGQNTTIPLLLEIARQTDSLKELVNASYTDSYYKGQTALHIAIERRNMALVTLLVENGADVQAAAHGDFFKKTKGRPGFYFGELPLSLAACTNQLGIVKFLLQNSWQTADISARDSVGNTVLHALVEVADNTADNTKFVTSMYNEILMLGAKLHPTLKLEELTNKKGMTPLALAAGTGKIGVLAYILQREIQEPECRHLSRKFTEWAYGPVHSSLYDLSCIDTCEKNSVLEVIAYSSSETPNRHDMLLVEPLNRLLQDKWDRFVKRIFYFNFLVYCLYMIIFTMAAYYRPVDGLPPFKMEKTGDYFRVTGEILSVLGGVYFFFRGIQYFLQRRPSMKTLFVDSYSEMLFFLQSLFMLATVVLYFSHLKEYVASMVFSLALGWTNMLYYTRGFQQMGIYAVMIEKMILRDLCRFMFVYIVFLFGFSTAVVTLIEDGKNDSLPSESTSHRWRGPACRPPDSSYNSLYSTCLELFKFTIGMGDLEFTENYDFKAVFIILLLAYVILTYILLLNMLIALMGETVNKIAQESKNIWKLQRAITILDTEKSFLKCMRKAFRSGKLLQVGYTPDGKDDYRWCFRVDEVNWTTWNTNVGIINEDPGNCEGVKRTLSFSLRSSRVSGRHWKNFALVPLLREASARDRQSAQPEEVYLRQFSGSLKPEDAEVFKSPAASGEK

| Structure (SMILES) | pKi [1] | pKi [4] | EC50 [2] | further results |
| --- | --- | --- | --- | --- |
| CN(C)C1(Cc2ccccc2)CCN(c2cc(C(F)(F)F)ccc2CNC(=O)Nc2cccc3c(=O)[nH]ccc23)CC1 | 6.95 | 6.98 |  | pEC50 ([2]; read-out: EC50): 7.36; Ki [3]: Not Active |
| CN(C)C1(Cc2ccccc2)CCN(c2cc(C(F)(F)F)ccc2CNC(=O)Nc2ccc3ccncc3c2)CC1 | 8.13 | 6.75 | Not Active |  |
| CN(C)C1(Cc2ccccc2)CCN(c2cc(C(F)(F)F)ccc2CNC(=O)Nc2ccc(NS(C)(=O)=O)c(F)c2)CC1 | 5.94 | 6.43 | Not Active | inhibition [3]: Active |
| CN(C)C1(Cc2ccccc2)CCN(c2cc(C(F)(F)F)ccc2CNC(=O)Nc2cccc3ccncc23)CC1 | 7.91 | 6.69 | Not Active |  |
| CN(C)C1(Cc2ccccc2)CCN(c2cc(C(F)(F)F)ccc2CNC(=O)Nc2ccc3cnccc3c2)CC1 | 7.21 | 7.77 | Not Active |  |
| CN(C)C1(Cc2ccccc2)CCN(c2cc(C(F)(F)F)ccc2CNC(=O)Nc2cccc3[nH]c(=O)ccc23)CC1 | 8.78 | 6.62 | Not Active |  |
| CN(C)C1(Cc2ccccc2)CCN(c2cc(C(F)(F)F)ccc2CNC(=O)Nc2cccc3ccc(O)cc23)CC1 | 9.34 | 6.86 | Not Active |  |
| CN(C)C1(Cc2ccccc2)CCN(c2cc(C(F)(F)F)ccc2CNC(=O)Nc2cccc3ncccc23)CC1 | 7.97 | 7.54 | Not Active | inhibition in vivo at 30 mg/kg [5]: 90.2%; inhibition in vivo at 20 mg/kg [6]: 64.8%; inhibition in vivo at 30 mg/kg [7]: 52.5%; Activity [8]: Dose-dependent effect; ED50 [8]: 23.9 mg/kg; inhibition [9]: Dose-dependent effect; inhibition (INH) [10]: 5.7%; Activity [11]: Dose-dependent effect; ED50 [11]: 10.5 mg/kg; inhibition [12]: Active; inhibition (INH) [13]: 47.9%; inhibition in vivo at 40 mg/kg [14]: 89.6% |
| CN(C)C1(Cc2ccccc2)CCN(c2cc(C(F)(F)F)ccc2CNC(=O)Nc2cccc3c2CC(O)CC3)CC1 (configuration not stated) | 9.02 | 6.58 | Not Active |  |
| CN(C)C1(Cc2ccccc2)CCN(c2cc(C(F)(F)F)ccc2CNC(=O)Nc2ccc(CNS(C)(=O)=O)c(F)c2)CC1 | 7.79 | 6.49 | Not Active |  |
| CN(C)C1(Cc2ccccc2)CCN(c2cc(C(F)(F)F)ccc2CNC(=O)Nc2ccc3c(c2)OCC3)CC1 | 7.38 | 6.65 | Not Active |  |
| CN(C)C1(Cc2ccccc2)CCN(c2cc(C(F)(F)F)ccc2CNC(=O)NCc2ccc(NS(C)(=O)=O)c(F)c2)CC1 | 6.58 | 7.12 | Not Active |  |
| CC1CCN(c2nc(C(F)(F)F)ccc2CNC(=O)[C@@H](C)c2ccc(NS(C)(=O)=O)c(F)c2)CC1 (racemic) | 8.10 |  | Not Active |  |
| CN(C)C1(Cc2ccccc2)CCN(c2cc(C(F)(F)F)ccc2CNC(=O)Nc2ccc(CO)c(F)c2)CC1 | 7.55 | 6.62 | Not Active |  |
| CN(C)C1(Cc2ccccc2)CCN(c2cc(C(F)(F)F)ccc2CNC(=O)Nc2ccc(CNS(N)(=O)=O)c(F)c2)CC1 | 7.82 | 7.14 | Not Active |  |
| CN(C)C1(Cc2ccccc2)CCN(c2cc(C(F)(F)F)ccc2CNC(=O)Nc2ccc3cccnc3c2)CC1 | 7.85 | 6.78 | Not Active |  |
| CC(C(=O)NCc1ccc(C(F)(F)F)cc1N1CCC(Cc2ccccc2)(N(C)C)CC1)c1ccc(NS(C)(=O)=O)c(F)c1 (configuration not stated) | 8.42 | 6.37 | Not Active |  |
| CN(C)C1(Cc2ccccc2)CCN(c2cc(C(F)(F)F)ccc2CNC(=O)Nc2cccc3cnccc23)CC1 | 9.17 | 6.29 | Not Active |  |
